Screens as filed in PubChem.
IDH1 R132H inh: inhibitors of IDH1 R132H reductase, primary screen, biochemical, plate reader, single point | Isocitrate dehydrogenase [NADP] cytoplasmic (Homo sapiens), O75874 | diaphorase/resazurin fluorescence, 60 min | inhibition, % at 10 µM | 0.18% of 70,000 active; in the data active = inhibition above about 34%; inconclusive = no clear call, values can overlap the other calls; inactive = below about 11%;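 note: 0% = DMSO and 100% = no enzyme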
T cruzi growth-1: T. cruzi intracellular proliferation inhibitors, primary screen, cell-based, beta-gal Tulahuen parasites, NIH3T3 host, luminescence. 5.9% of 77,000 active. T. cruzi beta-gal in NIH3T3, GalScreen luminescence, 90 h. inhibition, % at 8.34 µM;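 active = mean inhibition above about 93%, with at least 55% of replicates each passing it, limit read from the data, passing the limit was not always enough; inconclusive = only one of those two conditions holds; inactive = neither condition holds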
KDM4C inh: inhibitors of GASC-1 (KDM4C) histone demethylase, primary screen, biochemical, single concentration HTS; Lysine-specific demethylase 4C (Homo sapiens), Q9H3R0; GST-KDM4C 2-372, H3K9me3 peptide, LANCE TR-FRET; inhibition, % at 12.5 µM; 0.15% of 96,000 active; AID 720574, 2013;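 active = mean replicate inhibition above about 25%, with at least 55% of replicates also reaching it, limit read from the data, passing the limit was not always enough; inconclusive = only one of those two conditions met; inactive = neither condition met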
Target sequence (Q9H3R0 2-372 limits assumed): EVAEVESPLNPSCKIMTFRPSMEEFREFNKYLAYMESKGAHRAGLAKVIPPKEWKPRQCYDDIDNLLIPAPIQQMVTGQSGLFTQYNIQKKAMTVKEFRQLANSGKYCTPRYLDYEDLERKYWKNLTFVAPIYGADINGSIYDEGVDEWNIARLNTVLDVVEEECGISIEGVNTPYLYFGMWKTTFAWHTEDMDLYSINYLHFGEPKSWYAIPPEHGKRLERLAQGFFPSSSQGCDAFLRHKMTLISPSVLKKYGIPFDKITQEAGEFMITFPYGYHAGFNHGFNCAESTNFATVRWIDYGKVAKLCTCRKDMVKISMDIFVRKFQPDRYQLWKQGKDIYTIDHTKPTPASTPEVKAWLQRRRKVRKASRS
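Test system: N-terminal GST-fused human GASC-1 (KDM4C) fragment, residues 2-372; quantity: GASC-1 enzyme at 10 nM final in reaction; dosing: single dose; schedule: 30 min demethylation and 1 h detection at room temperature; signal: LANCE TR-FRET, excitation 340 nm, emissions 618 and 671 nm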
T cruzi growth-2: T. cruzi intracellular proliferation inhibitors, confirmation, cell-based, NIH3T3 host, beta-gal parasite, luminescence, cherry-pick | shares compounds with T cruzi growth-1 | T. cruzi beta-gal in NIH3T3, GalScreen luminescence, 90 h | inhibition, % at 8.35 µM | 72% of 5,600 active;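 active = mean replicate inhibition above about 95% and at least 55% of replicates individually reaching it, limit read from the data; inconclusive = only one of the two criteria is met; inactive = neither criterion is met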
T cruzi growth-3: inhibitors of intracellular T. cruzi replication, confirmation, NIH3T3 host cells, beta-gal parasites, cherry-pick, set 2; shares compounds with T cruzi growth-1; T. cruzi beta-gal in NIH3T3, GalScreen luminescence, 90 h; inhibition, % at 2.09 µM; 21% of 5,600 active; AID 651740, 2012;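 active = mean inhibition above about 95%, with at least 55% of replicates also reaching it, limit read from the data; inconclusive = meets just one of the two conditions; inactive = meets neither condition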;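 note: plate controls were neutral control median for no effect and positive control median for full effect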
3T3 cytotox: cytotoxicity in mouse NIH/3T3 fibroblasts, confirmation, cytotoxicity control for T. cruzi proliferation inhibitor project, cell-based, cherry-pick, single point | shares compounds with T cruzi growth-1 | NIH/3T3 viability, CellTiter-Glo ATP luminescence, 90 h | cytotoxicity (signal decrease), % at 8.35 µM | 14% of 5,600 active;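 active = mean signal decrease across replicates above about 35% based on untreated-well scatter, with enough replicates individually passing, limit read from the data; inconclusive = no rule stated though some were filed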;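 note: 0% = median of neutral control wells and 100% = median of positive control wells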
NIH3T3 tox 2: NIH/3T3 fibroblast cytotoxicity, confirmation, cytotoxicity control, cell-based, cherry-pick, single point, set 2; shares compounds with T cruzi growth-1; NIH/3T3 viability, CellTiter-Glo ATP luminescence, 90 h; inhibition, % at 24.9 µM; 56% of 5,600 active; AID 651744, 2012;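 active = mean loss of cell viability signal at or above a set limit, and enough replicates individually reaching it; inconclusive = meets only the mean limit or only the replicate share; inactive = meets neither condition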;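 note: 0% = median of neutral control wells and 100% = median of positive control wells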
* hit, by the source's call; ? = inconclusive; nt = not tested or not shown. The full list was thinned out, with hits kept by preference.

SMILES	IDH1 R132H inh	T cruzi growth-1	KDM4C inh	others
C[C@H](CO)N1C[C@H](C)[C@@H](CN(C)S(=O)(=O)c2cccs2)Oc2ccc(NC(=O)Nc3ccc(F)cc3)cc2C1=O	1	-49	-2
C[C@@H]1CN([C@H](C)CO)C(=O)c2c(c3ccccc3n2C)-c2ccccc2CO[C@H]1CN(C)C(=O)[C@@H]1CCCN1C	nt	-91	-1
C[C@H](CO)N1C[C@H](C)[C@H](CN(C)Cc2ccc(Oc3ccccc3)cc2)Oc2ccc(NC(=O)Nc3ccc(F)cc3)cc2C1=O	nt	109*	-3	T cruzi growth-2=98*;T cruzi growth-3=62;3T3 cytotox=24;NIH3T3 tox 2=104*
C[C@@H]1CN([C@@H](C)CO)C(=O)c2cc(-c3ccc(C#N)cc3)cnc2O[C@@H]1CN(C)Cc1ccccn1	1	-33	0
CNC[C@H]1Oc2ncc(C#CCC(C)C)cc2C(=O)N([C@H](C)CO)C[C@H]1C	0	105*	-1	T cruzi growth-2=106*;T cruzi growth-3=89;3T3 cytotox=5;NIH3T3 tox 2=22
COc1ccc(CN(C)C[C@H]2OCCCC[C@@H](C)Oc3ccc(NC(=O)Nc4ccc(F)cc4)cc3C(=O)N([C@H](C)CO)C[C@H]2C)cc1	nt	86	-2
Cc1cccc(-c2ccc([C@@H]3[C@H](CO)N4CCCCN(S(=O)(=O)c5ccccc5C)C[C@@H]34)cc2)c1	nt	64	0
CCNC(=O)[C@@H]1[C@@H](CO)[C@@H]2Cn3c(ccc(C4=CCCCC4)c3=O)[C@@H]2N1C(=O)c1cnccn1	nt	82	0
C[C@@H]1CCCCO[C@@H](CN(C)C(=O)C2CCCCC2)[C@H](C)CN([C@@H](C)CO)C(=O)c2cc(NC(=O)Nc3cccc4ccccc34)ccc2O1	-2	116*	-1	T cruzi growth-2=104*;T cruzi growth-3=73;3T3 cytotox=-15;NIH3T3 tox 2=8
CN1C(=O)c2cc(NC(=O)C3CC3)ccc2OC[C@@H]2O[C@@H](CC(=O)NC3CCC3)CC[C@@H]21	nt	-23	-1
C[C@H](CO)N1C[C@H](C)[C@@H](CN(C)C(=O)NC2CCCCC2)Oc2cc(C#Cc3cccc(F)c3)ccc2S1(=O)=O	3	nt	-3
Cc1ccc(S(=O)(=O)N(C)C[C@H]2OCCCC[C@@H](C)Oc3ccc(NS(=O)(=O)c4ccc(Cl)cc4)cc3C(=O)N([C@H](C)CO)C[C@@H]2C)cc1	nt	76	-3
N#C[C@H]1[C@@H](c2ccc(C#CC3(O)CCCC3)cc2)[C@H](CO)N1C(=O)C1CCC1	nt	99*	-4	T cruzi growth-2=104*;T cruzi growth-3=88;3T3 cytotox=-3;NIH3T3 tox 2=69*
CCCN1C[C@@H](C)[C@@H](OC)CN(C)C(=O)c2ccc(NC(=O)C3CC3)cc2OC[C@@H]1C	0	nt	2
CCOC(=O)c1c(NC(=O)c2ccc(C)c(S(=O)(=O)N3CCCCCC3)c2)sc2c1CCC2	0	nt	nt
CC(C)NC(=O)N1CCCCN2[C@@H](CO)[C@@H](c3ccc(C#CC4CC4)cc3)[C@@H]2C1	nt	107*	2	T cruzi growth-2=111*;T cruzi growth-3=65;3T3 cytotox=10;NIH3T3 tox 2=49*
C[C@@H]1CN([C@@H](C)CO)C(=O)c2cc(C#CCN(C)C)cnc2O[C@H]1CN(C)C	-2	nt	5
C[C@@H]1CN([C@@H](C)CO)C(=O)CCCn2nncc2CO[C@@H]1CN(C)Cc1ccc(C(=O)O)cc1	nt	nt	0
O=C(C[C@@H]1CC[C@H]2[C@@H](COC[C@H](O)CN2Cc2cccc(C(F)(F)F)c2)O1)NCc1ccc(Cl)cc1	nt	125*	0	T cruzi growth-2=110*;T cruzi growth-3=22;3T3 cytotox=3;NIH3T3 tox 2=28*
O=C(Nc1ccccc1)N1CCCCN2[C@H](C1)[C@@H](c1ccc(C#CC3CC3)cc1)[C@@H]2CO	nt	105*	0	T cruzi growth-2=96*;T cruzi growth-3=80;3T3 cytotox=43*;NIH3T3 tox 2=104*
O=S(=O)(N[C@H]1CC[C@@H](CCn2cc(-c3cccc(F)c3)nn2)O[C@@H]1CO)c1ccc(Cl)cc1	0	-14	0
C[C@@H]1CN([C@H](C)CO)C(=O)c2cc(NC(=O)C3CCCCC3)ccc2O[C@@H]1CN(C)C(=O)Nc1ccccc1	0	-10	1
COC(=O)[C@@H]1[C@@H](CO)[C@@H]2Cn3c(ccc(-c4ccccc4OC)c3=O)[C@@H]2N1CC1CCCCC1	nt	nt	3
O=C(c1ccccc1)N1CC[C@H]2[C@H](CO)Nc3ccc(C#Cc4ccccc4F)cc3[C@H]21	nt	nt	-4
C[C@@H]1CN([C@H](C)CO)C(=O)c2cc(C#CC3CCCCC3)cnc2O[C@H]1CN(C)C(=O)Nc1ccccc1	-1	nt	-1
SMILES	IDH1 R132H inh	T cruzi growth-1	KDM4C inh	others
C[C@@H]1CN([C@@H](C)CO)S(=O)(=O)c2ccc(-c3ccc(F)cc3)cc2O[C@@H]1CN(C)C(=O)C1CCC1	0	62	2
COc1ccccc1C#Cc1ccc([C@@H]2[C@@H](CO)N3CCCCN(C(=O)C4CCCC4)C[C@@H]23)cc1	nt	117*	nt	T cruzi growth-2=102*;T cruzi growth-3=98*;3T3 cytotox=-19;NIH3T3 tox 2=105*
C[C@@H]1CN([C@@H](C)CO)S(=O)(=O)c2ccc(-c3cccc(F)c3)cc2O[C@H]1CN(C)C	0	-34	0
CCc1cnc(N2[C@H](C#N)[C@H](c3ccc(C#CCC4CCCC4)cc3)[C@H]2CO)s1	nt	95	-4
C[C@@H]1CCCCO[C@H](CN(C)Cc2ccc3c(c2)OCO3)[C@H](C)CN([C@@H](C)CO)C(=O)c2cc(NS(=O)(=O)c3ccc(F)cc3)ccc2O1	nt	85	-1
CC(=O)N(C)C[C@@H]1Oc2cc(C#Cc3ccccc3)ccc2S(=O)(=O)N([C@@H](C)CO)C[C@@H]1C	-4	58	-2
CC(C)CC#Cc1ccc([C@H]2[C@H](CO)N3CCCCN(C(=O)Nc4ccccc4)C[C@@H]23)cc1	nt	78	9
COc1ccc(CN(C)C[C@H]2Oc3ccc(NS(=O)(=O)c4c(C)noc4C)cc3CC(=O)N([C@@H](C)CO)C[C@H]2C)cc1	nt	20	3
C[C@@H]1CCCCO[C@@H](CN(C)C(=O)C2CCCCC2)[C@H](C)CN([C@H](C)CO)C(=O)c2cc(NS(=O)(=O)c3ccc(Cl)cc3)ccc2O1	-1	?	0	T cruzi growth-2=110*;T cruzi growth-3=88;3T3 cytotox=-2;NIH3T3 tox 2=100*
C[C@@H]1CN([C@@H](C)CO)C(=O)Cc2cc(NC(=O)Cc3ccccc3)ccc2O[C@H]1CN(C)Cc1ccc(C(F)(F)F)cc1	2	94	5
C[C@@H]1CCCCO[C@H](CN(C)C(=O)Nc2ccccc2)[C@H](C)CN([C@H](C)CO)C(=O)c2cc(NC(=O)Cc3ccccc3)ccc2O1	0	29	0
C[C@@H]1CN([C@@H](C)CO)C(=O)c2cc(-c3ccncc3)cnc2O[C@@H]1CN(C)S(=O)(=O)c1ccc(F)cc1	4	-1	2
C[C@H]1CN([C@@H](C)CO)C(=O)c2cc(NS(=O)(=O)c3ccc(Cl)cc3)ccc2O[C@H]1CN(C)C(=O)NC1CCCCC1	1	10	0
Cc1ccc(S(=O)(=O)N(C)C[C@H]2Oc3c(NC(=O)c4nc5ccccc5s4)cccc3C(=O)N([C@@H](C)CO)C[C@@H]2C)cc1	nt	115*	10	T cruzi growth-2=?;T cruzi growth-3=93;3T3 cytotox=10;NIH3T3 tox 2=44*
COc1ccc(NC(=O)Nc2cccc3c2O[C@H](CN(C)Cc2ccc(C(=O)O)cc2)[C@H](C)CN([C@@H](C)CO)C3=O)cc1	3	2	1
CO[C@H]1CN(C)C(=O)c2ccc(NS(=O)(=O)c3ccc(-c4ccccc4)cc3)cc2OC[C@@H](C)NC[C@@H]1C	nt	nt	-1
CCNC(=O)[C@@H]1[C@@H](CO)[C@@H]2Cn3c(ccc(-c4ccccc4OC)c3=O)[C@@H]2N1CC	nt	12	2
C[C@H](CO)N1C[C@H](C)[C@H](CN(C)Cc2ccccc2)Oc2ncc(C#Cc3ccc(F)cc3)cc2C1=O	0	55	18
